# Values joined by “and” are separate entries in the source; they are usually repeats but may differ in a detail not shown here. Equal entries are not always repeated.
# What was measured:
# Canis familiaris [1] = experiment: Effect on ischemic arrhythmias was studied in dogs. 10 mg/kg was injected intravenously and percent sinus beats before compound administration, was reported.; format: functional, Canis lupus familiaris; details: route intravenous
# Method in brief: (§1)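 Conscious dogs with ischemic ventricular arrhythmias persisting for 24 h after a glass bead was inserted into a coronary artery. Compound was given iv or orally. Lead II ECG recorded continuously by telemetry. Percent sinus beats taken before and after dosing, plus duration of effect (min).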
# Canis familiaris [2] = experiment: Effect on ischemic arrhythmias was studied in dogs, by glass bead method. 60 mg/kg was administered perorally and percent sinus beats after compound administration, was reported.; format: functional, Canis lupus familiaris; details: route oral
# Method in brief: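 Conscious dogs; ventricular arrhythmias induced by inserting a glass bead into a coronary artery, with marked arrhythmias persisting for 24 h. Compound given orally. Lead II ECG recorded continuously by telemetry. Percent sinus beats measured before and after dosing, and duration of effect in min recorded.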
# Canis familiaris [3] = experiment: Effect on ischemic arrhythmias was studied in dogs, by glass bead method. 60 mg/kg was administered perorally and percent sinus beats before compound administration, was reported.; format: functional, Canis lupus familiaris; details: route oral; method in brief: as §1
# Canis familiaris [4] = experiment: Effect on ischemic arrhythmias was studied in dogs. 10 mg/kg was injected intravenously and percent sinus beats after compound administration, was reported.; format: functional, Canis lupus familiaris; details: route intravenous; method in brief: as §1
# Cavia porcellus = species: Cavia porcellus; experiment: Maximal follow rate showing the contractile frequencies of atria to electrical stimulation 10 min after incubation with right atria of guinea pig.; format: functional
# Method in brief: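 Isolated right atria driven by electrical stimulation (Dawes' method). Maximal follow rate, the highest contractile frequency the atria follow, measured as an index of refractory period 10 min after incubation with compound.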
# Mus musculus [5] = experiment: Compound was evaluated for ventricular tachycardia activity in perorally administered mice, 30 min before aconitine infusion, at a dose of 30 mg/kg; S=significant antiarrhythmic effect; format: functional, organism-based; parameters: dose 30 mg/kg; details: Heart
# Method in brief: (§2)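 Aconitine arrhythmia model in pentobarbital-anesthetized male mice (20-35 g). Test compound was given iv 3 min or po 30 min before continuous tail-vein infusion of aconitine (0.685 µg/min). Lead II ECG recorded; onset times of ventricular extrasystole (VES) and ventricular tachycardia (VT) were measured.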
# Mus musculus [6] = experiment: Compound was evaluated for ventricular extrasystole activity, 3 min before aconitine infusion, at a dose of 10 mg/kg, intravenously administered in mice; S=significant antiarrhythmic effect; format: functional, organism-based; parameters: dose 10 mg/kg; details: Heart; method in brief: as §2
# Mus musculus [7] = experiment: Compound was evaluated for ventricular tachycardia activity in intravenously administered mice, 3 min before aconitine infusion, at a dose of 10 mg/kg; S=significant antiarrhythmic effect; format: functional, organism-based; parameters: dose 10 mg/kg; details: Heart; method in brief: as §2
# Mus musculus [8] = experiment: Compound was evaluated for ventricular extrasystole, 30 min before aconitine infusion, at a dose of 30 mg/kg, perorally administered in mice; S=significant antiarrhythmic effect; format: functional, organism-based; parameters: dose 30 mg/kg; details: Heart; method in brief: as §2
# [9] = target: Adrenergic receptor beta (Cavia porcellus); experiment: Beta adrenergic receptor blocking activity measured by the inotropic effect was determined 1 hr after pretreament of the right atria in guinea pig
# [10] = target: Adrenergic receptor beta (Cavia porcellus); experiment: Beta adrenergic receptor blocking activity measured by the chronotropic effect was determined 1 hr after pretreatment of the right atria in guinea pig
# [11] = Lethal dose in mice (LD50) (following i.v. dosing); details: mouse, in vivo, iv
# Mus musculus [12] = experiment: Compound was evaluated for ventricular tachycardia activity in intravenously administered mice, 3 min before aconitine infusion, at a dose of 1 mg/kg; S=significant antiarrhythmic effect; format: functional, organism-based; parameters: dose 1 mg/kg; details: Heart; method in brief: as §2
# Mus musculus [13] = experiment: Compound was evaluated for ventricular extrasystole activity, 3 min before aconitine infusion, at a dose of 1 mg/kg, intravenously administered in mice; S=significant antiarrhythmic effect; format: functional, organism-based; parameters: dose 1 mg/kg; details: Heart; method in brief: as §2
# Canis familiaris [14] = experiment: Effect on ischemic arrhythmias was studied in dogs, by glass bead method. 10 mg/kg was administered perorally and percent sinus beats before compound administration, was reported.; format: functional, Canis lupus familiaris; details: route oral; method in brief: as §1
# Canis familiaris [15] = experiment: Effect on ischemic arrhythmias was studied in dogs, by glass bead method. 10 mg/kg was administered perorally and percent sinus beats after compound administration, was reported.; format: functional, Canis lupus familiaris; details: route oral; method in brief: as §1
# Canis familiaris [16] = experiment: Effect on ischemic arrhythmias was studied in dogs. 3 mg/kg was injected intravenously and percent sinus beats after compound administration, was reported.; format: functional, Canis lupus familiaris; details: route intravenous; method in brief: as §1
# Canis familiaris [17] = experiment: Effect on ischemic arrhythmias was studied in dogs. 3 mg/kg was injected intravenously and percent sinus beats before compound administration, was reported.; format: functional, Canis lupus familiaris; details: route intravenous; method in brief: as §1
# Canis familiaris [18] = species: Canis familiaris; experiment: Duration of ischemic arrhythmias in dogs determined in minutes.
# Mus musculus [19] = experiment: Compound was evaluated for ventricular tachycardia activity in perorally administered mice, 30 min before aconitine infusion, at a dose of 10 mg/kg; S=significant antiarrhythmic effect; format: functional, organism-based; parameters: dose 10 mg/kg; details: Heart; method in brief: as §2
# Mus musculus [20] = experiment: Compound was evaluated for ventricular extrasystole, 30 min before aconitine infusion, at a dose of 10 mg/kg, perorally administered in mice; S=significant antiarrhythmic effect; format: functional, organism-based; parameters: dose 10 mg/kg; details: Heart; method in brief: as §2
# Mus musculus [21] = experiment: Compound was evaluated for ventricular extrasystole, 3 min before aconitine infusion, at a dose of 3 mg/kg, intravenously administered in mice; S=significant antiarrhythmic effect; details: Heart
# Mus musculus [22] = experiment: Compound was evaluated for ventricular tachycardia activity in intravenously administered mice, 3 min before aconitine infusion, at a dose of 3 mg/kg; S=significant antiarrhythmic effect; format: functional, organism-based; parameters: dose 3 mg/kg; details: Heart; method in brief: as §2
# Mus musculus [23] = experiment: Compound was evaluated for ventricular extrasystole activity, 3 min before aconitine infusion, at a dose of 3 mg/kg, intravenously administered in mice; S=significant antiarrhythmic effect; format: functional, organism-based; parameters: dose 3 mg/kg; details: Heart; method in brief: as §2
# Mus musculus [24] = experiment: Compound was evaluated for ventricular extrasystole activity, 3 min before aconitine infusion, at a dose of 30 mg/kg, intravenously administered in mice; S=significant antiarrhythmic effect; format: functional, organism-based; parameters: dose 30 mg/kg; details: Heart; method in brief: as §2
# Mus musculus [25] = experiment: Compound was evaluated for ventricular extrasystole activity, 30 min before aconitine infusion, at a dose of 10 mg/kg, perorally administered in mice; S=significant antiarrhythmic effect; details: Heart
Structure (SMILES),Decrease (Cavia porcellus),Activity (Mus musculus [5]),Activity (Mus musculus [8]),pA2 [9],pA2 [10],LD50 [11],Activity (Mus musculus [12]),Sinus beats (Canis familiaris [16]),Sinus beats (Canis familiaris [17]),Activity (Mus musculus [19]),Activity (Mus musculus [22]),other results
C=C[C@H]1CN2CC[C@H]1C[C@@H]2[C@@H](O)c1ccnc2ccc(OC)cc12 [QUINIDINE],26.4%,Anti-arrhythmic,Anti-arrhythmic,–,–,–,–,–,–,–,–,Sinus beats (Canis familiaris [1]): 14.1%; Sinus beats (Canis familiaris [2]): 58.3%; Sinus beats (Canis familiaris [3]): 4.2%; Sinus beats (Canis familiaris [4]): 74.1%; Activity (Mus musculus [6]): Anti-arrhythmic; Activity (Mus musculus [7]): Anti-arrhythmic
C=C(c1c(C)c(C)cc(Cl)c1OCC(O)CNC(C)C)n1ccnc1 (configuration not stated),29.8%,Anti-arrhythmic,Anti-arrhythmic,5.96,5.04,15.5 mg/kg,Anti-arrhythmic,–,–,–,–,Activity (Mus musculus [13]): Anti-arrhythmic
C=C(c1c(Cl)ccc(Cl)c1OCC(O)CNCC(C)C)n1ccnc1 (configuration not stated),34.9%,–,–,5.81,4.89,–,Anti-arrhythmic,94.5%,6.5%,Anti-arrhythmic,–,Sinus beats (Canis familiaris [14]): 9.9%; Sinus beats (Canis familiaris [15]): 44.8%; Duration (Canis familiaris [18]): 60 min and 180 min; Activity (Mus musculus [13]): Anti-arrhythmic; Activity (Mus musculus [20]): Anti-arrhythmic
C=C(c1c(Cl)ccc(Cl)c1OCC(O)CNC(C)C)n1ccnc1 (configuration not stated),45.7%,–,–,5.29,4.86,–,–,88.9%,5.8%,Anti-arrhythmic,Anti-arrhythmic,Sinus beats (Canis familiaris [14]): 9.3%; Sinus beats (Canis familiaris [15]): 69.3%; Activity (Mus musculus [21]): Anti-arrhythmic
C=C(c1c(C)ccc(Cl)c1OCC(O)CNC(C)(C)C)n1ccnc1 (configuration not stated),49.8%,–,–,5.77,5.04,29.5 mg/kg,–,59.1%,11.7%,Anti-arrhythmic,Anti-arrhythmic,Activity (Mus musculus [23]): Anti-arrhythmic; Duration (Canis familiaris [18]): 30 min; Activity (Mus musculus [20]): Anti-arrhythmic
C=C(c1c(C)ccc(Cl)c1OCC(O)CNC(C)C)n1ccnc1 (configuration not stated),–,Anti-arrhythmic,–,5.55,5.67,–,Anti-arrhythmic,–,–,–,–,Activity (Mus musculus [24]): Anti-arrhythmic
CC(C)N(CCC(C(N)=O)(c1ccccc1)c1ccccn1)C(C)C (configuration not stated) [DISOPYRAMIDE],15.7%,Anti-arrhythmic,Anti-arrhythmic,–,–,30 mg/kg,–,–,–,–,–,Sinus beats (Canis familiaris [1]): 22.4%; Sinus beats (Canis familiaris [2]): 66.2%; Sinus beats (Canis familiaris [3]): 10.1%; Sinus beats (Canis familiaris [4]): 88.4%; Activity (Mus musculus [6]): Anti-arrhythmic; Activity (Mus musculus [7]): Anti-arrhythmic
C=C(c1cc(Cl)ccc1OCC(O)CNC(C)(C)C)n1cccn1 (configuration not stated),45.7%,–,–,6.99,6.9,32.5 mg/kg,–,14.3%,1.8%,–,Anti-arrhythmic,Activity (Mus musculus [25]): Anti-arrhythmic
C=C(c1ccc(Cl)c(Cl)c1OCC(O)CNC(C)C)n1ccnc1 (configuration not stated),–,–,–,4.9,4.52,–,–,–,–,–,Anti-arrhythmic,Activity (Mus musculus [21]): Anti-arrhythmic

# Reference: ChEMBL document CHEMBL1122721, “Synthesis and antiarrhythmic activity of new 1-[1-[2-[3-(alkylamino)-2-hydroxypropoxy]phenyl]vinyl]-1 H-imidazoles and related compounds” (J Med Chem, 1984)
